Assay outcomes as filed in PubChem.
NR3A LBD binder: NR3A (human) ligand-binding domain modulation. NR3A LBD differential scanning fluorimetry, Tm shift; 0% = protein alone, 100% = glycine-bound protein. Tm shift relative to glycine control, % at 25 µM. hit rate 2.5% among 340,000;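 active = melting temperature shift of at least 10% of the positive control shift, at one fixed dose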
PAFAH2 FP inh: inhibitors of human PAFAH2; Q99487; recombinant PAFAH2, FP-rhodamine activity probe, fluorescence polarization; inhibition, % at 3.39 µM; hit rate 0.99% among 340,000; AID 492956;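 active = inhibition above the mean over all tested compounds plus 3 SD, cut at about 30% in these data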;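 also: inhibitors block probe labeling of enzyme so polarization drops; 0% = enzyme with DMSO and 100% = wells lacking PAFAH2 protein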
PAFAH1B2 FP inh: PAFAH1B2 (human) inhibition | recombinant PAFAH1B2, FP-rhodamine activity probe, fluorescence polarization | inhibition, % at 3.39 µM | hit rate 1.2% among 340,000 | AID 492953;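 active = inhibition above the mean of all tested compounds plus 3 SD, cut at about 24% in these data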;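 also: 0% = enzyme with DMSO and 100% = wells lacking PAFAH1B2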
Target sequence (P68402 whole entry, looked up): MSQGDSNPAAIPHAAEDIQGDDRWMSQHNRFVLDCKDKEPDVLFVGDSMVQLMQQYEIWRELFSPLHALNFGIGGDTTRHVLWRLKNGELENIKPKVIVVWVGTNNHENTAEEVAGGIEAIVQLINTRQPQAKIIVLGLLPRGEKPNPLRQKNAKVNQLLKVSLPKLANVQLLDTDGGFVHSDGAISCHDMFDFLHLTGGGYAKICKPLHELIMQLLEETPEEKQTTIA
pPAFAH inh: pPAFAH (human) enzyme inhibition; AID 463082; inhibition, % at 3.39 µM; hit rate 1.5% among 330,000; recombinant pPAFAH, FP-rhodamine probe fluorescence polarization; Q13093;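 active = inhibition above the mean inhibition across the screen plus 3 SD, cut at about 25% in these data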;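 also: inhibitors block binding of the rhodamine activity-based probe so polarization drops; 0% = enzyme with DMSO and 100% = wells lacking pPAFAH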
PAFAH1B3 FP inh: inhibitors of human PAFAH1B3; inhibition, % at 3.39 µM; AID 492972; Q15102; hit rate 0.28% among 340,000; recombinant PAFAH1B3, FP-rhodamine probe, fluorescence polarization;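 active = inhibition above the screen-wide average of all tested compounds plus 3 SD, cut at about 25% in these data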;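 also: 0% = enzyme with DMSO only and 100% = wells lacking PAFAH1B3 protein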
Target sequence (Q15102 whole entry, looked up): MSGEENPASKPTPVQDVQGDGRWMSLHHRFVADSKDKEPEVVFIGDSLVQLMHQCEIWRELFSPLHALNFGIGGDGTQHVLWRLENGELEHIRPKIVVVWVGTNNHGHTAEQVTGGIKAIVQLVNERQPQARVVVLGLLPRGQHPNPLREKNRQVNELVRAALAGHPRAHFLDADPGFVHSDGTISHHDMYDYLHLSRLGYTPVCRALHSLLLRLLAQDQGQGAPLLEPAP
UCH37 DUB inh: blocks the human deubiquitinase UCH37; purified proteasome/UCH37, Ub-AMC cleavage fluorescence; Q9Y5K5; hit rate 0.33% among 330,000; inhibition, % (no concentration beside the values);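 active = mean inhibition over replicate wells above about 20%, limit read from the data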;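 also: 0% = compound-free wells with enzyme and 100% = wells lacking proteasome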
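Signal – fluorescence, ex 355 nm, em 460 nm · System – Proteasome-bound UCH37 · Input – 0.15 nM proteasome as dispensed · Timing – 30 min preincubation with enzyme, 25 min cleavage at room temperature · Read-out basis – percent inhibition of cleavage signal versus uninhibited and no-proteasome wells · Medium – Tris-HCl pH 7.4 with ATP-MgCl2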
* marks the source's active call; other numbers are inactive results; . = no result shown. The list is not random: actives were taken first. Their share in the collection is about 4.8%.

SMILES | NR3A LBD binder | PAFAH2 FP inh | PAFAH1B2 FP inh | pPAFAH inh | PAFAH1B3 FP inh | UCH37 DUB inh
COc1ccc(NC(=O)Nc2nc3ccccc3s2)cc1 | 28* | 6 | -2 | 8 | 7 | 6
CCCCC[n+]1ccn(C2=C([O-])c3ccccc3C(=O)/C2=N\S(=O)(=O)c2ccccc2)c1 | -1 | 4 | 5 | 8 | 23 | 24*
CCCCNC(=O)c1ccc(CS(=O)(=O)Cc2ccccc2F)o1 | 0 | -1 | 9 | 25* | 6 | 2
O=C(NN=Cc1ccc2c(c1)OCO2)NN=Cc1ccc2c(c1)OCO2 | 26* | 3 | 7 | . | 3 | 4
CCOc1ccc(C(=O)/C=C/c2ccc(OC)c(OC)c2)cc1 | 0 | 9 | 2 | -5 | 0 | 3
COc1ccccc1CNC(=O)COC(=O)c1ccc(C)c(S(=O)(=O)N2CCOCC2)c1 | -2 | 29 | 3 | 7 | 6 | 0
N#CC1=C(N)n2c(sc(=Cc3ccco3)c2=O)=C(C#N)C1c1ccco1 (stereo not given) | . | . | . | . | . | 15
Fc1ccc(NC(=S)Nc2cc(-c3ccccc3)[nH]n2)cc1Cl | 26* | -14 | -6 | -11 | -5 | 3
Cc1cc(C)n(-c2nnc(C)n2N=Cc2ccccc2F)n1 | . | . | . | . | . | 6
O=C(CN1CCN(S(=O)(=O)c2ccc(Cl)cc2)CC1)Nc1ccc(N2CCOCC2)cc1 | 10* | -2 | 15 | 1 | 2 | 6
COc1ccc2nc(NC(=O)c3ccc(NS(=O)(=O)c4cccs4)cc3)sc2c1 | 25* | 7 | 1 | 15 | 5 | -45
O=C(Nc1cccc(Cl)c1)Nc1nccs1 | 31* | -7 | 1 | -1 | 5 | 3
O=C(N/N=C/c1ccc([N+](=O)[O-])o1)c1cn(-c2ccccc2)nc1-c1ccc(Cl)cc1 | 34* | -7 | -1 | 11 | -2 | .
CSc1cccc(NC(=O)c2ccc(NC3=NC4CS(=O)(=O)CC4S3)cc2)c1 (stereo not given) | 28* | 3 | 2 | 0 | 3 | 2
COc1ccc(NC(=S)N(Cc2ccc(C(=O)O)cc2)Cc2ccc(OC)c(OC)c2)cc1 | 2 | -4 | 0 | -1 | 7 | .
CC(C)(C)CC(C)(C)c1ccc(OCC(=O)NN=Cc2ccc(S(=O)(=O)O)o2)cc1 | . | . | . | . | . | 1
O=C(Nc1nc(-c2ccc([N+](=O)[O-])cc2)cs1)c1c(F)cccc1F | -1 | 4 | -1 | 0 | 4 | 4
CC(=O)Nc1ccc(C(=O)OCC(=O)c2ccc(C)c([N+](=O)[O-])c2)cc1 | -22 | 33* | -2 | -8 | 4 | 6
Cc1ccc(NC(=O)CN(C)C(=O)Cn2nnc(-c3ccccc3C)n2)cc1 | -3 | -6 | 3 | 3 | 4 | -1
O=C1CCN(CCc2ccccc2)CCN1CCSc1ccccc1 | -1 | 16 | 4 | 31* | 7 | 1
CC(/C=N/NC(=O)c1nnn(-c2nonc2N)c1C(C)C)=C\c1ccccc1 | 27* | -1 | 2 | -6 | -1 | .
CN(CC(=O)Nc1ccc(F)cc1)C(=O)COC(=O)c1ccccc1 | 0 | 0 | -2 | 1 | 2 | 4
CS(=O)(=O)Nc1ccc(C(=O)CC(=O)Nc2ccc([N+](=O)[O-])cc2)cc1 | 37* | -4 | 1 | 15 | 3 | 10
Cc1ccc(-n2c(Cc3cccs3)nnc2SCC(=O)Nc2ccc(S(N)(=O)=O)cc2)cc1 | -1 | 9 | 7 | 26* | 8 | 0
NNc1nc2ccc(F)cc2s1 | 1 | -1 | 2 | 11 | 12 | 4
SMILES | NR3A LBD binder | PAFAH2 FP inh | PAFAH1B2 FP inh | pPAFAH inh | PAFAH1B3 FP inh | UCH37 DUB inh
CC(=NOCC(=O)OC(C)C(=O)Nc1ccc(C)c(S(=O)(=O)N2CCOCC2)c1)c1ccc2c(c1)OCO2 (stereo not given) | . | . | . | . | . | 2
CC(=O)N1c2c(cc(Br)cc2S(=O)(=O)NCc2ccccc2)CC1C (stereo not given) | -2 | -2 | -2 | 0 | 2 | 1
O=C(CSc1ccc(Cl)cc1)Nc1ccc(-c2nc3ccccc3[nH]2)cc1 | 37* | -10 | -6 | -7 | 4 | .
O=C(O)c1cc([N+](=O)[O-])ccc1NCc1ccccc1 | 0 | 3 | 13 | 3 | 3 | 9
CC1(C)Cc2ccccc2C(NN=Cc2ccc(Cl)cc2)=N1 | . | . | . | . | . | 6
Cc1ccc(S(=O)(=O)c2cc3c(=O)n4cccc(C)c4nc3n(Cc3ccncc3)c2=N)cc1 | 11* | -2 | 2 | -1 | -2 | .
C=C1CCC(C)C(C)(CCC2=CCOC2=O)CC=CC=C1C(=O)O (stereo not given) | . | . | . | . | . | 1
CC(/C=C1\SC(=S)N(C(C(=O)O)C(C)C)C1=O)=C\c1ccccc1 (stereo not given) | -6 | 12 | 16 | 4 | 9 | 9
COc1cccc(CN2CCN(S(=O)(=O)c3ccc(Br)cc3)CC2)c1 | 0 | 4 | 15 | -2 | 1 | 3
CCOc1cc(/C=N\Nc2ccc([N+](=O)[O-])cc2)ccc1OCC(=O)Nc1ccc(C)c(C)c1 | 15* | 2 | -2 | 0 | 7 | .
